{
  "source": "ChEMBL document CHEMBL3227952",
  "about": "“Potential organ- or tumor-imaging agents. 18. Radioiodinated diamines and bisquaternaries” (J Med Chem, 1979)",
  "conditions_in_all_cases": "in vivo",
  "key": {"Brain [1]": {"system": "Brain", "test": "Drug uptake in Sprague-Dawley rat brain at 6.3 uCi, iv after 2 hrs by liquid scintillation counting", "format": "ADME, organism-based", "method_in_brief": "(§1)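 Adult male Sprague-Dawley rats (200–420 g) got ¹⁴C-labelled bisquaternary (20.9 µCi/mg) in saline, 0.1 mL, by tail vein under ether anesthesia. Five rats per time point were exsanguinated under ether. Organs were excised, rinsed, blotted and weighed. Duplicate samples underwent liquid scintillation counting, with quench corrected by the external standard-channels ratio. Results are % administered dose/g, mean ± SEM.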"}, "Liver [2]": {"system": "Liver", "test": "Drug uptake in Sprague-Dawley rat liver at 6.3 uCi, iv after 0.5 hrs by liquid scintillation counting", "format": "ADME, organism-based", "method_in_brief": "as §1"}, "[3]": {"test": "Drug uptake in Sprague-Dawley rat meninges at 6.3 uCi, iv after 0.5 hrs by liquid scintillation counting", "format": "ADME, organism-based", "method_in_brief": "as §1"}, "Blood [4]": {"system": "Blood", "test": "Drug uptake in Sprague-Dawley rat blood at 6.3 uCi, iv after 0.5 hrs by liquid scintillation counting", "format": "ADME, organism-based", "method_in_brief": "as §1"}, "Lung [5]": {"system": "Lung", "test": "Drug uptake in Sprague-Dawley rat lung at 6.3 uCi, iv after 0.5 hrs by liquid scintillation counting", "format": "ADME, organism-based", "method_in_brief": "as §1"}, "Lung [6]": {"system": "Lung", "test": "Drug uptake in Sprague-Dawley rat lung at 6.3 uCi, iv after 2 hrs by liquid scintillation counting", "format": "ADME, organism-based", "method_in_brief": "as §1"}, "Adrenal [7]": {"system": "Adrenal", "test": "Drug uptake in Sprague-Dawley rat adrenal at 6.3 uCi, iv after 2 hrs by liquid scintillation counting", "format": "ADME, organism-based, Adrenal gland", "method_in_brief": "as §1"}, "Spleen [8]": {"system": "Spleen", "test": "Drug uptake in Sprague-Dawley rat spleen at 6.3 uCi, iv after 0.5 hrs by liquid scintillation counting", "format": "ADME, organism-based", "method_in_brief": "(§2)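 [¹⁴C]Hexamethonium diiodide in saline (15 mg/5.0 mL), 20.9 μCi/mg, 0.1 mL injected into the tail vein of ether-anesthetized adult male Sprague-Dawley rats (200–420 g). At 0.5 or 2 h rats were exsanguinated under ether and organs excised, rinsed, blotted and weighed. Duplicate samples were counted by liquid scintillation, with quench corrected by external standard-channels ratio. Results are % administered dose/g, mean ± SEM, five rats.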"}, "Testes [9]": {"system": "Testes", "test": "Drug uptake in Sprague-Dawley rat testes at 6.3 uCi, iv after 0.5 hrs by liquid scintillation counting", "format": "ADME, organism-based, Testis", "method_in_brief": "as §2"}, "Heart [10]": {"system": "Heart", "test": "Drug uptake in Sprague-Dawley rat heart at 6.3 uCi, iv after 0.5 hrs by liquid scintillation counting", "format": "ADME, organism-based", "method_in_brief": "as §1"}, "Thyroid gland [11]": {"system": "Thyroid gland", "test": "Drug uptake in Sprague-Dawley rat thyroid at 6.3 uCi, iv after 0.5 hrs by liquid scintillation counting", "format": "ADME, organism-based", "method_in_brief": "as §2"}, "Heart [12]": {"system": "Heart", "test": "Drug uptake in Sprague-Dawley rat heart at 6.3 uCi, iv after 2 hrs by liquid scintillation counting", "format": "ADME, organism-based", "method_in_brief": "as §1"}, "Liver [13]": {"system": "Liver", "test": "Drug uptake in Sprague-Dawley rat liver at 6.3 uCi, iv after 2 hrs by liquid scintillation counting", "format": "ADME, organism-based", "method_in_brief": "as §1"}, "Spleen [14]": {"system": "Spleen", "test": "Drug uptake in Sprague-Dawley rat spleen at 6.3 uCi, iv after 2 hrs by liquid scintillation counting", "format": "ADME, organism-based", "method_in_brief": "as §2"}, "Testes [15]": {"system": "Testes", "test": "Drug uptake in Sprague-Dawley rat testes at 6.3 uCi, iv after 2 hrs by liquid scintillation counting", "format": "ADME, organism-based, Testis", "method_in_brief": "as §2"}, "Adrenal [16]": {"system": "Adrenal", "test": "Drug uptake in Sprague-Dawley rat adrenal at 6.3 uCi, iv after 0.5 hrs by liquid scintillation counting", "format": "ADME, organism-based, Adrenal gland", "method_in_brief": "as §1"}, "[17]": {"test": "Drug uptake in Sprague-Dawley rat intervertebral disk at 6.3 uCi, iv after 0.5 hrs by liquid scintillation counting", "format": "ADME, organism-based", "method_in_brief": "as §1"}, "[18]": {"test": "Drug uptake in Sprague-Dawley rat trachea at 6.3 uCi, iv after 2 hrs by liquid scintillation counting", "format": "ADME, organism-based", "method_in_brief": "as §2"}, "[19]": {"test": "Drug uptake in Sprague-Dawley rat meninges at 6.3 uCi, iv after 2 hrs by liquid scintillation counting", "format": "ADME, organism-based", "method_in_brief": "as §1"}, "[20]": {"test": "Drug uptake in Sprague-Dawley rat diaphragm at 6.3 uCi, iv after 0.5 hrs by liquid scintillation counting", "format": "ADME, organism-based", "method_in_brief": "as §1"}, "Brain [21]": {"system": "Brain", "test": "Drug uptake in Sprague-Dawley rat brain at 6.3 uCi, iv after 0.5 hrs by liquid scintillation counting", "format": "ADME, organism-based", "method_in_brief": "as §1"}, "[22]": {"test": "Drug uptake in Sprague-Dawley rat trachea at 6.3 uCi, iv after 0.5 hrs by liquid scintillation counting", "format": "ADME, organism-based", "method_in_brief": "as §2"}, "Kidney [23]": {"system": "Kidney", "test": "Drug uptake in Sprague-Dawley rat kidney at 6.3 uCi, iv after 2 hrs by liquid scintillation counting", "format": "ADME, organism-based", "method_in_brief": "as §1"}, "Thyroid gland [24]": {"system": "Thyroid gland", "test": "Drug uptake in Sprague-Dawley rat thyroid at 6.3 uCi, iv after 2 hrs by liquid scintillation counting", "format": "ADME, organism-based", "method_in_brief": "as §2"}, "Pancreas [25]": {"system": "Pancreas", "test": "Drug uptake in Sprague-Dawley rat pancreas at 6.3 uCi, iv after 0.5 hrs by liquid scintillation counting", "format": "ADME, organism-based", "method_in_brief": "as §1"}, "Pancreas [26]": {"system": "Pancreas", "test": "Drug uptake in Sprague-Dawley rat pancreas at 6.3 uCi, iv after 2 hrs by liquid scintillation counting", "format": "ADME, organism-based", "method_in_brief": "as §1"}, "[27]": {"test": "Drug uptake in Sprague-Dawley rat diaphragm at 6.3 uCi, iv after 2 hrs by liquid scintillation counting", "format": "ADME, organism-based", "method_in_brief": "as §1"}, "[28]": {"test": "Drug uptake in Sprague-Dawley rat intervertebral disk at 6.3 uCi, iv after 2 hrs by liquid scintillation counting", "format": "ADME, organism-based", "method_in_brief": "as §1"}, "Kidney [29]": {"system": "Kidney", "test": "Drug uptake in Sprague-Dawley rat kidney at 6.3 uCi, iv after 0.5 hrs by liquid scintillation counting", "format": "ADME, organism-based", "method_in_brief": "as §1"}, "Blood [30]": {"system": "Blood", "test": "Drug uptake in Sprague-Dawley rat blood at 6.3 uCi, iv after 2 hrs by liquid scintillation counting", "format": "ADME, organism-based", "method_in_brief": "as §1"}},
  "data": [
    {"molecule": "C[N+](C)([14CH3])CCCCCC[N+](C)(C)[14CH3].[I-].[I-]", "values": [
      {"measurement": "Drug uptake", "setting": "Brain [1]", "value": 0.018, "unit": "% ID/g"},
      {"measurement": "Drug uptake", "setting": "Liver [2]", "value": 0.112, "unit": "% ID/g"},
      {"measurement": "Drug uptake", "setting": "[3]", "value": 0.301, "unit": "% ID/g"},
      {"measurement": "Drug uptake", "setting": "Blood [4]", "value": 0.31, "unit": "% ID/g"},
      {"measurement": "Drug uptake", "setting": "Lung [5]", "value": 0.377, "unit": "% ID/g"},
      {"measurement": "Drug uptake", "setting": "Lung [6]", "value": 0.137, "unit": "% ID/g"},
      {"measurement": "Drug uptake", "setting": "Adrenal [7]", "value": 0.043, "unit": "% ID/g"},
      {"measurement": "Drug uptake", "setting": "Spleen [8]", "value": 0.123, "unit": "% ID/g"},
      {"measurement": "Drug uptake", "setting": "Testes [9]", "value": 0.097, "unit": "% ID/g"},
      {"measurement": "Drug uptake", "setting": "Heart [10]", "value": 0.145, "unit": "% ID/g"},
      {"measurement": "Drug uptake", "setting": "Thyroid gland [11]", "value": 0.206, "unit": "% ID/g"},
      {"measurement": "Drug uptake", "setting": "Heart [12]", "value": 0.018, "unit": "% ID/g"},
      {"measurement": "Drug uptake", "setting": "Liver [13]", "value": 0.049, "unit": "% ID/g"},
      {"measurement": "Drug uptake", "setting": "Spleen [14]", "value": 0.051, "unit": "% ID/g"},
      {"measurement": "Drug uptake", "setting": "Testes [15]", "value": 0.022, "unit": "% ID/g"},
      {"measurement": "Drug uptake", "setting": "Adrenal [16]", "value": 0.104, "unit": "% ID/g"},
      {"measurement": "Drug uptake", "setting": "[17]", "value": 1.094, "unit": "% ID/g"},
      {"measurement": "Drug uptake", "setting": "[18]", "value": 0.127, "unit": "% ID/g"},
      {"measurement": "Drug uptake", "setting": "[19]", "value": 0.413, "unit": "% ID/g"},
      {"measurement": "Drug uptake", "setting": "[20]", "value": 0.094, "unit": "% ID/g"},
      {"measurement": "Drug uptake", "setting": "Brain [21]", "value": 0.018, "unit": "% ID/g"},
      {"measurement": "Drug uptake", "setting": "[22]", "value": 1.35, "unit": "% ID/g"},
      {"measurement": "Drug uptake", "setting": "Kidney [23]", "value": 1.384, "unit": "% ID/g"},
      {"measurement": "Drug uptake", "setting": "Thyroid gland [24]", "value": 0.047, "unit": "% ID/g"},
      {"measurement": "Drug uptake", "setting": "Pancreas [25]", "value": 0.079, "unit": "% ID/g"},
      {"measurement": "Drug uptake", "setting": "Pancreas [26]", "value": 0.016, "unit": "% ID/g"},
      {"measurement": "Drug uptake", "setting": "[27]", "value": 0.014, "unit": "% ID/g"},
      {"measurement": "Drug uptake", "setting": "[28]", "value": 0.144, "unit": "% ID/g"},
      {"measurement": "Drug uptake", "setting": "Kidney [29]", "value": 2.616, "unit": "% ID/g"},
      {"measurement": "Drug uptake", "setting": "Blood [30]", "value": 0.02, "unit": "% ID/g"}
    ]}
  ]
}
